Results from ChEMBL document CHEMBL3286279, “The synthesis and biological evaluation of new DNA-directed alkylating agents, phenyl N-mustard-4-anilinoquinoline conjugates containing a urea linker” (Eur J Med Chem, 2014).
Activity calls are given as the source filed them. The rule behind the calls is not given here.

Legend:
HCT-116 = assay: Cytotoxicity against human HCT116 cells after 72 hrs by AlamarBlue assay; assay type: functional, cell-based; details: HCT-116, 72 h
Method in brief: (§1)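 Growth inhibition read by alamarBlue. After reagent addition, plates were held 6 h at 37 °C and absorbance read at 570 and 600 nm. IC50 was derived from dose-response curves over 6 or 7 drug concentrations by the median-effect method. Values are mean and STDEV of three to six independent experiments.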

PC-3 = assay: Cytotoxicity against human PC3 cells after 72 hrs by AlamarBlue assay; assay type: functional, cell-based; details: PC-3, 72 h; method in brief: as §1
CCRF-CEM [1] = assay: Ratio of IC50 for human vinblastine-resistant CCRF-CEM cells to IC50 for human CCRF-CEM cells; assay type: functional
Method in brief: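 Ratio of alamarBlue IC50 values, determined in the CCRF-CEM/VBL vinblastine-resistant subline and in the parental CCRF-CEM line.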

[2] = Cytotoxicity against human H460 cells after 72 hrs by AlamarBlue assay; assay type: functional, cell-based; details: NCI-H460, 72 h; method in brief: as §1
CCRF-CEM [3] = assay: Cytotoxicity against human CCRF-CEM cells after 72 hrs by AlamarBlue assay; assay type: functional, cell-based; method in brief: as §1
CCRF-CEM [4] = assay: Cytotoxicity against human vinblastine-resistant CCRF-CEM cells after 72 hrs by AlamarBlue assay; assay type: functional, cell-based; method in brief: as §1
[5] = Cytotoxicity against human H1299 cells after 72 hrs by AlamarBlue assay; assay type: functional, cell-based; details: NCI-H1299, 72 h; method in brief: as §1
NCI-H460 [6] = assay: Induction of apoptosis in human H460 cells assessed as early apoptotic cells at 2 uM after 72 hrs using Annexin V/propidium iodide staining by flow cytometry (reference value: 2%); assay type: functional
NCI-H460 [7] = assay: Induction of apoptosis in human H460 cells assessed as necrotic cells at 2 uM after 24 hrs using Annexin V/propidium iodide staining by flow cytometry (reference value: 0.6%); assay type: functional
NCI-H460 [8] = assay: Induction of apoptosis in human H460 cells assessed as necrotic cells at 2 uM after 48 hrs using Annexin V/propidium iodide staining by flow cytometry (reference value: 0.6%); assay type: functional
NCI-H460 [9] = assay: Induction of apoptosis in human H460 cells assessed as early apoptotic cells at 2 uM after 24 hrs using Annexin V/propidium iodide staining by flow cytometry (reference value: 2%); assay type: functional
[10] = Cell cycle arrest in human H460 cells assessed as accumulation at G1 phase after 24 hrs using propidium iodide staining by flow cytometry; assay type: functional, cell-based; details: NCI-H460
Method in brief: (§2)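 H460 cells exposed to 0.25, 0.5, 1 or 2 µM for 24 h, then stained with […] propidium iodide in PBS with 0.1 mg/mL RNase A and 1% Triton X-100. DNA content and phase distribution read by flow cytometry. Values are the mean of 3 independent experiments.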

[11] = Cell cycle arrest in human H460 cells assessed as accumulation at sub-G1 phase at 2 uM after 24 hrs using propidium iodide staining by flow cytometry; assay type: functional, cell-based; details: NCI-H460; method in brief: as §2
[12] = Cell cycle arrest in human H460 cells assessed as accumulation at G2/M phase after 24 hrs using propidium iodide staining by flow cytometry; assay type: functional, cell-based; details: NCI-H460; method in brief: as §2
NCI-H460 [13] = assay: Induction of apoptosis in human H460 cells assessed as late apoptotic cells at 2 uM after 48 hrs using Annexin V/propidium iodide staining by flow cytometry (reference value: 7%); assay type: functional
NCI-H460 [14] = assay: Induction of apoptosis in human H460 cells assessed as necrotic cells at 2 uM after 72 hrs using Annexin V/propidium iodide staining by flow cytometry (reference value: 0.6%); assay type: functional
NCI-H460 [15] = assay: Induction of apoptosis in human H460 cells assessed as late apoptotic cells at 2 uM after 72 hrs using Annexin V/propidium iodide staining by flow cytometry (reference value: 7%); assay type: functional
NCI-H460 [16] = assay: Induction of apoptosis in human H460 cells assessed as early apoptotic cells at 2 uM after 48 hrs using Annexin V/propidium iodide staining by flow cytometry (reference value: 2%); assay type: functional
NCI-H460 [17] = assay: Induction of apoptosis in human H460 cells assessed as late apoptotic cells at 2 uM after 24 hrs using Annexin V/propidium iodide staining by flow cytometry (reference value: 7%); assay type: functional
[18] = Induction of DNA cross-linking activity in pEGFP-N1 DNA (unknown origin) at 20 uM after 2 hrs by alkaline agarose gel shift assay
Method in brief: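 pEGFP-N1 plasmid DNA incubated with compound at 1, 10 or 20 µM in binding buffer (30 mM NaCl/10 mM sodium phosphate pH 7.4, 10 mM EDTA) for 2 h at 37 °C. DNA then linearized with BamHI for 6 h, ethanol-precipitated and run on alkaline agarose gel. Cross-linked double-stranded DNA was scored against single-stranded DNA. Melphalan (1 and 10 µM) was the positive control.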

SMILES	IC50 (HCT-116) [µM]	IC50 (PC-3) [µM]	Ratio IC50 (CCRF-CEM [1])	IC50 [2] [µM]	IC50 (CCRF-CEM [3]) [µM]	IC50 (CCRF-CEM [4]) [µM]	IC50 [5] [µM]	Activity (NCI-H460 [6]) [%]	Activity (NCI-H460 [7]) [%]	Activity (NCI-H460 [8]) [%]	Activity (NCI-H460 [9]) [%]	Activity [10]	Activity [11]	Activity [12]	Activity (NCI-H460 [13]) [%]	Activity (NCI-H460 [14]) [%]	Activity (NCI-H460 [15]) [%]	Activity (NCI-H460 [16]) [%]	Activity (NCI-H460 [17]) [%]	Activity [18]
Cc1cc(Nc2cccc(Cl)c2)c2cc(NC(=O)Nc3ccc(N(CCCl)CCCl)cc3)ccc2n1	0.56	1.27	12.81	1.03	0.59	7.56	0.88													
COc1cc(Nc2cc(C)nc3ccc(NC(=O)Nc4ccc(N(CCCl)CCCl)cc4)cc23)cc(OC)c1OC	1.81	3.46	>125	3.74	0.8	> 100	2.54													
Cc1cc(Nc2cccc(C(F)(F)F)c2)c2cc(NC(=O)Nc3ccc(N(CCCl)CCCl)cc3)ccc2n1	0.62	1.42	10.1	0.85	0.59	5.96	1.48													
Cc1cc(Nc2ccc(F)cc2)c2cc(NC(=O)Nc3ccc(N(CCCl)CCCl)cc3)ccc2n1	1.06	7.16	26.19	1.01	0.42	11	2.37													
Cc1cc(Nc2ccccc2)c2cc(NC(=O)Nc3ccc(N(CCCl)CCCl)cc3)ccc2n1	0.83	1.49	26.15	1.37	0.44	11.5	1.73													
Cc1cc(Nc2cccc(Br)c2)c2cc(NC(=O)Nc3ccc(N(CCCl)CCCl)cc3)ccc2n1	0.49	1.41	11.28	1.18	0.46	5.19	0.77	3.7	4.3	21.8	3.7	Dose-dependent effect	Active	Dose-dependent effect	32.6	9.8	65.5	1.4	16.7	
O=C(Nc1ccc(N(CCCl)CCCl)cc1)Nc1ccc2nc(-c3ccccc3)cc(Nc3ccc(F)c(Cl)c3)c2c1	3.58	8.86	2.59	7.81	2.72	7.07	5.39													
CC[C@]1(O)C[C@@H]2CN(CCc3c([nH]c4ccccc34)[C@@](C(=O)OC)(c3cc4c(cc3OC)N(C)[C@H]3[C@@](O)(C(=O)OC)[C@H](OC(C)=O)[C@]5(CC)C=CCN6CC[C@]43[C@@H]65)C2)C1 [VINBLASTINE]			300		0.0029	0.87														
Cc1cc(Nc2cccc(F)c2)c2cc(NC(=O)Nc3ccc(N(CCCl)CCCl)cc3)ccc2n1	0.74	1.49	13.68	0.86	0.7	9.58	1.09													
O=C(Nc1ccc(N(CCCl)CCCl)cc1)Nc1ccc2nc(-c3ccccc3)cc(Nc3cccc(Cl)c3)c2c1	3.69	2.13	2.19	2.26	2.07	4.55	2.35													
Cc1cccc(Nc2cc(C)nc3ccc(NC(=O)Nc4ccc(N(CCCl)CCCl)cc4)cc23)c1	0.49	1.29	15	0.92	0.39	5.85	1.05													Active
C#Cc1cccc(Nc2cc(C)nc3ccc(NC(=O)Nc4ccc(N(CCCl)CCCl)cc4)cc23)c1	0.59	1.17	9.55	0.7	0.47	4.49	1.13													
Cc1cc(Nc2ccc(F)c(Cl)c2)c2cc(NC(=O)Nc3ccc(N(CCCl)CCCl)cc3)ccc2n1	0.83	1.78	18.2	1.4	0.54	9.83	1.07													
COc1cccc(Nc2cc(-c3ccccc3)nc3ccc(NC(=O)Nc4ccc(N(CCCl)CCCl)cc4)cc23)c1	1.35	2.21	3.43	1.89	0.79	2.71	2.13													
Cc1cccc(Nc2cc(-c3ccccc3)nc3ccc(NC(=O)Nc4ccc(N(CCCl)CCCl)cc4)cc23)c1	1.8	1.23	2.25	2.09	1.84	4.15	1.42													
Cc1cc(Nc2ccc(F)c(Br)c2)c2cc(NC(=O)Nc3ccc(N(CCCl)CCCl)cc3)ccc2n1	0.63	1.32	25.45	0.82	0.4	10.2	1.28													
Cc1cc(Nc2ccc(Br)cc2)c2cc(NC(=O)Nc3ccc(N(CCCl)CCCl)cc3)ccc2n1	0.8	1.75	18.33	0.91	0.52	9.53	1.35													
COc1cccc(Nc2cc(C)nc3ccc(NC(=O)Nc4ccc(N(CCCl)CCCl)cc4)cc23)c1	0.62	2.38	15.07	1.83	0.28	4.22	1.32													Active
Cc1cc(Nc2ccc(Cl)cc2)c2cc(NC(=O)Nc3ccc(N(CCCl)CCCl)cc3)ccc2n1	0.77	1.36	11.21	0.84	0.73	8.18	1.31													
CNc1cc(C)nc2ccc(NC(=O)Nc3ccc(N(CCCl)CCCl)cc3)cc12	1.28	2.51	>256	9.37	0.39	> 100	5.4													
